Measured values as given in ChEMBL document CHEMBL1121628, “Synthesis of isomeric thienobenzothiazines and their effect on dopamine metabolism in rat brain” (1980).

Key:
Format in all cases: functional
Rattus norvegicus [1] = species: Rattus norvegicus; experiment: Effective dose causing a homovanillic acid (HVA) concentration three fold the control level in rat striatum
Procedure, shortened: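 Male albino Wistar rats (180-250 g) received drug i.p. in 0.9% NaCl with a little ascorbic acid, made fresh and kept from light. Controls got saline-ascorbic acid. Rats were decapitated 2 h later and the corpus striatum dissected. HVA was read fluorometrically as the mean of left and right striata. Four to six doses, 3-6 rats each; threefold-HVA dose taken from log dose-response curves.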

Rattus norvegicus [2] = experiment: Tested for neuroleptic activity by measuring the increase in homovanillic acid (HVA) level in rat nucleus accumbens at dosage of 50 umol/kg
Rattus norvegicus [3] = experiment: Tested for neuroleptic activity by measuring the increase in homovanillic acid (HVA) level in rat tuberculum olfactorium at dosage of 50 umol/kg
Procedure, shortened: (§1)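 Freshly made in 0.9% NaCl with a little ascorbic acid and kept from light, given ip to male Wistar rats (180-250 g); controls got saline-ascorbic acid. Rats decapitated 2 h post-dose and the brain region dissected. HVA was measured by a semiautomatic fluorometric method and expressed as % of control levels. 3-6 rats per dose.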

Rattus norvegicus [4] = experiment: Tested for neuroleptic activity by measuring the increase in homovanillic acid (HVA) level in rat tuberculum olfactorium at dosage of 20 umol/kg; procedure, shortened: as §1
Rattus norvegicus [5] = experiment: Tested for neuroleptic activity by measuring the increase in homovanillic acid (HVA) level in rat corpus striatum at dosage of 50 umol/kg
Procedure, shortened: (§2)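 Wistar male rats (180-250 g) were dosed i.p. at the stated level in fresh, light-protected 0.9% NaCl with a little ascorbic acid; controls received saline-ascorbic acid. They were decapitated at 2 h and the corpus striatum removed. HVA was assayed by a semiautomatic fluorometric method, averaging both striata, with 3-6 rats per dose. Values are expressed as % of control HVA.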

Rattus norvegicus [6] = experiment: Tested for neuroleptic activity by measuring the increase in homovanillic acid (HVA) level in rat corpus striatum at dosage of 20 umol/kg; procedure, shortened: as §2
Rattus norvegicus [7] = experiment: Tested for neuroleptic activity by measuring the increase in homovanillic acid (HVA) level in rat corpus striatum at dosage of 30 umol/kg; procedure, shortened: as §2
Rattus norvegicus [8] = experiment: Tested for neuroleptic activity by measuring the increase in homovanillic acid (HVA) level in rat tuberculum olfactorium at dosage of 10 umol/kg; procedure, shortened: as §1
Rattus norvegicus [9] = experiment: Tested for neuroleptic activity by measuring the increase in homovanillic acid (HVA) level in rat nucleus accumbens at dosage of 20 umol/kg
Rattus norvegicus [10] = experiment: Tested for neuroleptic activity by measuring the increase in homovanillic acid (HVA) level in rat nucleus accumbens at dosage of 10 umol/kg
Rattus norvegicus [11] = experiment: Tested for neuroleptic activity by measuring the increase in homovanillic acid (HVA) level in rat nucleus accumbens at dosage of 30 umol/kg
Rattus norvegicus [12] = experiment: Tested for neuroleptic activity by measuring the increase in homovanillic acid (HVA) level in rat tuberculum olfactorium at dosage of 30 umol/kg; procedure, shortened: as §1
Rattus norvegicus [13] = experiment: Tested for neuroleptic activity by measuring the increase in homovanillic acid (HVA) level in rat corpus striatum at dosage of 10 umol/kg; procedure, shortened: as §2
Rattus norvegicus [14] = experiment: Tested for neuroleptic activity by measuring the increase in homovanillic acid (HVA) level in rat nucleus accumbens at dosage of 5 umol/kg
Rattus norvegicus [15] = experiment: Tested for neuroleptic activity by measuring the increase in homovanillic acid (HVA) level in rat corpus striatum at dosage of 25 umol/kg; procedure, shortened: as §2
Rattus norvegicus [16] = experiment: Tested for neuroleptic activity by measuring the increase in homovanillic acid (HVA) level in rat nucleus accumbens at dosage of 15 umol/kg; procedure, shortened: as §1
Rattus norvegicus [17] = experiment: Tested for neuroleptic activity by measuring the increase in homovanillic acid (HVA) level in rat tuberculum olfactorium at dosage of 25 umol/kg; procedure, shortened: as §1
Rattus norvegicus [18] = experiment: Tested for neuroleptic activity by measuring the increase in homovanillic acid (HVA) level in rat corpus striatum at dosage of 15 umol/kg; procedure, shortened: as §2
Rattus norvegicus [19] = experiment: Tested for neuroleptic activity by measuring the increase in homovanillic acid (HVA) level in rat tuberculum olfactorium at dosage of 15 umol/kg; procedure, shortened: as §1
Rattus norvegicus [20] = experiment: Tested for neuroleptic activity by measuring the increase in homovanillic acid (HVA) level in rat nucleus accumbens at dosage of 25 umol/kg
Rattus norvegicus [21] = experiment: Tested for neuroleptic activity by measuring the increase in homovanillic acid (HVA) level in rat tuberculum olfactorium at dosage of 5 umol/kg; procedure, shortened: as §1
Rattus norvegicus [22] = experiment: Tested for neuroleptic activity by measuring the increase in homovanillic acid (HVA) level in rat corpus striatum at dosage of 5 umol/kg; procedure, shortened: as §2
Rattus norvegicus [23] = experiment: Tested for neuroleptic activity by measuring the increase in homovanillic acid (HVA) level in rat corpus striatum at dosage of 75 umol/kg; procedure, shortened: as §2
Rattus norvegicus [24] = experiment: Tested for neuroleptic activity by measuring the increase in homovanillic acid (HVA) level in rat tuberculum olfactorium at dosage of 75 umol/kg; procedure, shortened: as §1
Rattus norvegicus [25] = experiment: Tested for neuroleptic activity by measuring the increase in homovanillic acid (HVA) level in rat nucleus accumbens at dosage of 75 umol/kg

## CN(C)CCCN1c2cc(Cl)ccc2Sc2ccsc21
Rattus norvegicus [1]
  ED300: 350 µM/kg

## CN(C)CCCN1c2cc(C(F)(F)F)ccc2Sc2sccc21
Rattus norvegicus [2]
  HVA control: 510%
Rattus norvegicus [3]
  HVA control: 300%
Rattus norvegicus [4]
  HVA control: 240%
Rattus norvegicus [5]
  HVA control: 510%
Rattus norvegicus [1]
  ED300: 6.1 µM/kg
Rattus norvegicus [6]
  HVA control: 410%
Rattus norvegicus [7]
  HVA control: 430%
Rattus norvegicus [8]
  HVA control: 180%
Rattus norvegicus [9]
  HVA control: 350%
Rattus norvegicus [10]
  HVA control: 250%
Rattus norvegicus [11]
  HVA control: 360%
Rattus norvegicus [12]
  HVA control: 280%
Rattus norvegicus [13]
  HVA control: 320%

## CN(C)CCCN1c2ccccc2Sc2cscc21
Rattus norvegicus [1]
  ED300: 460 µM/kg

## CN(C)CCCN1c2cscc2Sc2ccc(C(F)(F)F)cc21
Rattus norvegicus [14]
  HVA control: 125%
Rattus norvegicus [15]
  HVA control: 445%
Rattus norvegicus [16]
  HVA control: 260%
Rattus norvegicus [1]
  ED300: 9.2 µM/kg
Rattus norvegicus [17]
  HVA control: 270%
Rattus norvegicus [18]
  HVA control: 340%
Rattus norvegicus [19]
  HVA control: 210%
Rattus norvegicus [20]
  HVA control: 390%
Rattus norvegicus [8]
  HVA control: 160%
Rattus norvegicus [21]
  HVA control: 100%
Rattus norvegicus [10]
  HVA control: 185%
Rattus norvegicus [13]
  HVA control: 310%
Rattus norvegicus [22]
  HVA control: 140%

## CN(C)CCCN1c2cscc2Sc2ccc(Cl)cc21
Rattus norvegicus [1]
  ED300: 19.2 µM/kg

## CN(C)CCCN1c2cc(C(F)(F)F)ccc2Sc2ccsc21
Rattus norvegicus [23]
  HVA control: 440%
Rattus norvegicus [2]
  HVA control: 180%
Rattus norvegicus [3]
  HVA control: 150%
Rattus norvegicus [16]
  HVA control: 100%
Rattus norvegicus [5]
  HVA control: 310%
Rattus norvegicus [1]
  ED300: 30.1 µM/kg
Rattus norvegicus [18]
  HVA control: 130%
Rattus norvegicus [24]
  HVA control: 200%
Rattus norvegicus [25]
  HVA control: 375%

## CN(C)CCCN1c2ccccc2Sc2sccc21
Rattus norvegicus [1]
  ED300: 480 µM/kg

## CN(C)CCCN1c2cc(Cl)ccc2Sc2sccc21
Rattus norvegicus [1]
  ED300: 36 µM/kg

## Cl.OCCN1CCN(CCCN2c3ccccc3Sc3sccc32)CC1
Rattus norvegicus [1]
  ED300: 18.9 µM/kg

## Cl.OCCN1CCN(CCCN2c3cc(Cl)ccc3Sc3sccc32)CC1
Rattus norvegicus [1]
  ED300: 3.27 µM/kg

## Cl.OCCN1CCN(CCCN2c3cc(C(F)(F)F)ccc3Sc3ccsc32)CC1
Rattus norvegicus [1]
  ED300: 4 µM/kg

## Cl.OCCN1CCN(CCCN2c3cc(C(F)(F)F)ccc3Sc3sccc32)CC1
Rattus norvegicus [1]
  ED300: 0.75 µM/kg

## Cl.OCCN1CCN(CCCN2c3cscc3Sc3ccc(C(F)(F)F)cc32)CC1
Rattus norvegicus [1]
  ED300: 0.54 µM/kg

## Cl.OCCN1CCN(CCCN2c3cc(Cl)ccc3Sc3ccsc32)CC1
Rattus norvegicus [1]
  ED300: 20.5 µM/kg

## Cl.OCCN1CCN(CCCN2c3cscc3Sc3ccc(Cl)cc32)CC1
Rattus norvegicus [1]
  ED300: 1.5 µM/kg

## Cl.OCCN1CCN(CCCN2c3ccccc3Sc3cscc32)CC1
Rattus norvegicus [1]
  ED300: 13.7 µM/kg
